Assay outcomes from PubChem BioAssay.
ERAP1 inh = inhibitors of human ERAP1 aminopeptidase; inhibition, % at 10.7 µM; 340,000 tested, 0.15% active; recombinant ERAP1, Leu-AMC fluorescence, 60 min; Q9NZ08;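 active = mean replicate inhibition of at least 30%, or all replicates individually reaching that 30% level; inactive = mean below 30% and not every replicate reaching it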;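 also: 0% = neutral control wells and 100% = L-leucinethiol positive control wells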
Target sequence (Q9NZ08 whole entry, looked up): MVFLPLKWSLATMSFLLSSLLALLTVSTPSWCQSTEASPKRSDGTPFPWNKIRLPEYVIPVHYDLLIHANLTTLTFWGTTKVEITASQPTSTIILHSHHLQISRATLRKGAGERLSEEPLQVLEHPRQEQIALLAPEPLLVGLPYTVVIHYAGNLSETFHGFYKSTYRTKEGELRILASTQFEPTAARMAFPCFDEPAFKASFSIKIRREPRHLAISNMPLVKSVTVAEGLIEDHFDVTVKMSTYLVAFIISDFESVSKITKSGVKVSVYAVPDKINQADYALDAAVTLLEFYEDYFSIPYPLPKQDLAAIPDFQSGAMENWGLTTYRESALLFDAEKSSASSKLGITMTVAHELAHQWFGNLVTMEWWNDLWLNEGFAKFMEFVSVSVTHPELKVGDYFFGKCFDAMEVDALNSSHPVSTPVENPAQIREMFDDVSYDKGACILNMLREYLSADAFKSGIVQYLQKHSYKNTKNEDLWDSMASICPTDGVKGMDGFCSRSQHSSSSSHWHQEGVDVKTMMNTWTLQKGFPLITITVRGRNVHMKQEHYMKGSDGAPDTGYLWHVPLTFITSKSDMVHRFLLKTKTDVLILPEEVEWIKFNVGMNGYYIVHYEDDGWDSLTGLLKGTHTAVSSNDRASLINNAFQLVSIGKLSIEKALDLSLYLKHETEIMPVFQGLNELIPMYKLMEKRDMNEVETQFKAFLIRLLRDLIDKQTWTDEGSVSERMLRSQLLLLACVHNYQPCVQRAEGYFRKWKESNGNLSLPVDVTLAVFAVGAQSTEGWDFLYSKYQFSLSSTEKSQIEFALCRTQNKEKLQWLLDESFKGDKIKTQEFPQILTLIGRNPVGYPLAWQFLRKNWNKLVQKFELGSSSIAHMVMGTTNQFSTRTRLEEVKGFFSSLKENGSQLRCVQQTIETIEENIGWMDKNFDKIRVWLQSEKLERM
DENV2 CPE = DENV2-induced cell death inhibition | DENV2-infected cells, cytopathic effect rescue, plate reader | CPE inhibition, % at 9.99 µM | 350,000 tested, 1.7% active; in the data active = CPE inhibition above about 20%, passing the limit was not always enough; inconclusive = no clear call, values can overlap the other calls; tested in BHK-21 cells;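 also: 0% = median of neutral control wells and 100% = median of positive control wells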
CAL PDZ FP-1 = CAL PDZ (human) peptide binding inhibition. Q9HD26. purified CAL PDZ, TMR-peptide fluorescence polarization, 1 h. inhibition, % at 24.9 µM. 300,000 tested, 0.92% active;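 active = mean inhibition of at least 30% with at least half of replicates also reaching 30%; inconclusive = no clear call, values can overlap the other calls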;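 also: 0% = DMSO neutral control and 100% = excess unlabeled competitor peptide PRC23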
SIRT5 block = blocks human SIRT5 desuccinylation of peptide. Purified SirT5, succinyl-peptide AMC, trypsin-coupled fluorescence. AID 652115. Q9NXA8. 330,000 tested, 1.1% active. inhibition, % at 15 µM; in the data active = inhibition above about 15%; inconclusive = no clear call, values can overlap the other calls
S100A4 inh HTS = inhibitors of human S100A4 binding to myosin IIA peptide. S100A4/TAMRA-MyoIIA peptide fluorescence polarization. inhibition, % at 10.7 µM. 360,000 tested, 0.14% active. AID 652163;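 active = mean inhibition of at least 70% across replicates, with every replicate also reaching that level; inconclusive = mean inhibition reaches 70% but some replicates fall short; inactive = mean inhibition below 70%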
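Material: S100A4 monomer (human). Medium: Calcium-containing HEPES buffer, pH 7.2. Probe or stimulus: labelled myosin peptide probe, 5 nM. Compound dosing: one concentration per compound. Timing: polarization read 5 min after assay mix addition, stable 5–60 min. Benchmarks: DMSO as neutral control, TFP as positive control.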
CAL PDZ FP-2 = blocks peptide binding to human CAL PDZ domain; inhibition, % at 20 µM; purified CAL PDZ, TMR-peptide fluorescence polarization, 1 h; AID 504414; 330,000 tested, 0.02% active;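 active = highest replicate inhibition of at least 40%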;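 also: plate controls were DMSO neutral control wells for no effect and unlabeled competitor peptide control wells for full effect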
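Control set: unlabelled peptide and DMSO controls / Material: purified CerCALP PDZ construct / Timing: 1 h incubation at room temperature before polarization reading / Doses: 20 µM, one dose / Detection: fluorescence polarization (mP)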
Numbers without * were called inactive; u = inconclusive; x = no result given; ! = not confirmed by another sample. A selection: hits, their analogues and other compounds. The true share with any hit is near 2.9%.

SMILES | ERAP1 inh | DENV2 CPE | CAL PDZ FP-1 | SIRT5 block | S100A4 inh HTS | CAL PDZ FP-2
CC(=O)c1ccc(-c2ccc(C(=O)NCC(c3ccc(F)cc3)N3CCOCC3)o2)cc1 (stereo unspecified) | 5 | -3 | 142* | -5 | 0 | -5
C[n+]1cccc(C(=O)NNC(=O)C23CC4CC(CC(C4)C2)C3)c1 | 109* | 7 | -6 | 1 | 1 | -2
O=C(Nc1cccc(F)c1)N1CC(=O)N2[C@H](CO)[C@H](c3ccc(C#Cc4cccnc4)cc3)[C@@H]2C1 | 0 | 5 | x | 1 | 9 | x
Cc1ccc(S(=O)(=O)Cc2cc(F)c([N+](=O)[O-])cc2[N+](=O)[O-])cc1 | x | x | 47* | x | x | -1
C[C@H]1CCCCO[C@@H](CN(C)C(=O)Nc2cccc3ccccc23)[C@@H](C)CN([C@@H](C)CO)C(=O)c2cc(NC(=O)Cc3ccccc3)ccc2O1 | -2 | 83* | x | 4 | 7 | x
COc1ccc(CNC(=O)c2cc(=O)c3cc(C)cc(C)c3o2)cc1 | 5 | u | -4 | 24* | -15 | x
C[C@H]1CN([C@@H](C)CO)C(=O)c2cc(NC(=O)Nc3ccc(F)cc3)ccc2O[C@H]1CN(C)Cc1ccccc1 | -5 | 25* | x | 2 | 1 | x
CCCNC(=O)C[C@@H]1C[C@@H]2c3cc(NC(=O)NC4CCCCC4)ccc3O[C@@H]2[C@@H](CO)O1 | 1 | -8 | x | 2 | -1 | x
NC(=O)CC(NC(=O)c1ccccc1)c1ccc(NC2CCCCCCC2)c([N+](=O)[O-])c1 (stereo unspecified) | 1 | -15 | -4 | 2 | 18 | -1
N#CC(=C(O)COC(=O)c1ccc2c(c1)OCCO2)c1nc2ccccc2[nH]1 | 0 | -3 | 2 | x | 1 | -1
CCC(C)NC(=O)C1CCN(c2nc(OC)nc(OC)n2)CC1 (stereo unspecified) | x | x | -3 | x | x | -1
N[C@@H](Cc1ccc(O)c(O)c1)C(=O)O | 2 | -2 | 4 | 15* | 14 | 1
C[C@@H]1CN([C@@H](C)CO)C(=O)c2cc(NC(=O)CCC(F)(F)F)ccc2O[C@@H](C)CCCCO[C@H]1CN(C)Cc1ccncc1 | -3 | -8 | x | -2 | 4 | x
CO[C@@H]1CN(C)C(=O)c2ccc(NC(=O)C3CC3)cc2OC[C@H](C)N(C(=O)c2ccncc2)C[C@H]1C | 8 | -8 | x | 0 | 15 | x
CCOc1ccc(/C=C/C(=O)c2ccccc2)cc1OC | x | x | 1 | x | x | -1
Cc1noc(C)c1S(=O)(=O)Nc1ccc2c(c1)CC(=O)N([C@@H](C)CO)C[C@@H](C)[C@@H](CN(C)Cc1ccc3c(c1)OCO3)O2 | 0 | 3 | x | 1 | 5 | x
COc1ccc(CN2CCNC(=O)C2CC(=O)N(C)CCC2CCOCC2)cc1OC (stereo unspecified) | 2 | 8 | 93* | -3 | 3 | 0
O=S(=O)(NCc1ccc(Cl)cc1Cl)c1ccc(N2CCOCC2)nc1 | x | -1 | 36* | -1 | -2 | -1
COc1ccc(NC(=O)N(C)C[C@H]2Oc3ccc(NS(=O)(=O)c4ccc(OC)cc4)cc3CC(=O)N([C@@H](C)CO)C[C@H]2C)cc1 | 1 | 0 | x | -2 | -14 | x
COc1ccc2c3c(n(C)c2c1)[C@@H](CO)N(Cc1cc(F)ccc1F)CC31CN(C(=O)C2CC2)C1 | -2 | 38* | x | 5 | u | x
C[C@]12c3[nH]c4cc(-c5ccco5)ccc4c3CCN1C(=O)[C@@H](CC(=O)NCCC1=CCCCC1)C[C@@H]2C(=O)N1CCCCC1 | x | 17 | 48* | 6 | -9 | 0
NS(=O)(=O)c1ccc(CNC(=S)NCc2ccc(F)cc2)cc1 | 4 | 3 | 39* | -2 | 4 | -1
Cc1ccc(S(=O)(=O)N(C)C[C@H]2Oc3cc(C#Cc4ccncc4)ccc3S(=O)(=O)N([C@H](C)CO)C[C@H]2C)cc1 | 1 | -2 | x | 15 | -25 | x
CN1CCN(C(=O)C[C@@H]2CC[C@@H]3[C@H](COC[C@@H](O)CN3Cc3ccc4c(c3)OCO4)O2)CC1 | 1 | 100* | x | 3 | -1 | x
Cc1csc(NC(=O)CSc2sc3c(O)cc(=O)[nH]c3c2C#N)n1 | 0 | -2 | -2 | 42* | 0 | -4
SMILES | ERAP1 inh | DENV2 CPE | CAL PDZ FP-1 | SIRT5 block | S100A4 inh HTS | CAL PDZ FP-2
COc1ccc(Cn2c(=O)c3c(nc(NCCO)n3C)n(C)c2=O)cc1 | x | x | -3 | x | x | -1
CN(C)CC#Cc1ccc([C@H]2[C@@H](CO)N3CCCCN(C(=O)c4ccc5c(c4)OCO5)C[C@H]23)cc1 | -2 | 22* | x | 1 | -3 | x
CC(=O)n1cc([C@@H]2C=C(C(N)=O)O[C@H](OCCCCO)C2)c2ccccc21 | 2 | 16 | x | -3 | 3 | x
Cc1cc(C(=O)N2CCCC(N3CCN(c4ccccc4C)CC3)C2)n(C)n1 (stereo unspecified) | 1 | -4 | 31* | 0 | 0 | 0
N#C[C@H]1[C@H](c2ccc(-c3cncnc3)cc2)[C@@H](CO)N1C(=O)CN1CCOCC1 | 1 | u | x | 0 | -5 | x
O=C(C1CCCC1)N1C[C@@H]2[C@H](c3ccccc31)[C@H](CO)N2C(=O)c1ccccc1 | -1 | 20 | x | 0 | 2 | x
O=C(Nc1cccc(Cl)c1)N1[C@@H]2CNC[C@H]1C2c1ccc(-c2ccccc2)cc1 (stereo partly specified) | 1 | 67*! | x | 2 | -21 | x
CC(C)NC(=O)N1[C@@H](CO)[C@@H]2c3ccccc3N(C(=O)Nc3ccccc3)C[C@@H]21 | -1 | 12 | x | -2 | 1 | x
O=C(C[C@@H]1CC[C@H](NC(=O)CN2CCOCC2)[C@@H](CO)O1)NC1CCCCC1 | -1 | -8 | x | 12 | 6 | x
CC(=O)NC[C@H]1[C@H](c2ccc(-c3ccccc3F)cc2)[C@H](CO)N1C(=O)C1CC1 | -4 | 53* | x | 1 | -10 | x
Cc1ccccc1S(=O)(=O)N1CC(=O)N2[C@H](CO)[C@@H](c3ccc(C#Cc4ccccc4)cc3)[C@@H]2C1 | -1 | 29* | x | -10 | -6 | x
Cc1cccc(-c2ccc([C@H]3[C@@H](CO)N4CCCCN(C(=O)c5ccncc5)C[C@H]34)cc2)c1 | 1 | 20* | x | -1 | -15 | x
Cc1noc(C)c1S(=O)(=O)Nc1ccc2c(c1)CC(=O)N([C@H](C)CO)C[C@H](C)[C@@H](CN(C)Cc1ccc(C(=O)O)cc1)O2 | 0 | -2 | x | 25* | 53 | x
CCCNC(=O)N1CC2(CCN(S(C)(=O)=O)CC2)c2c(n(C)c3cc(OC)ccc23)[C@H]1CO | -4 | 17 | x | 0 | -24 | x
COc1ccc(NC(=O)Nc2ccc3c(c2)C(=O)N([C@@H](C)CO)C[C@H](C)[C@@H](CN(C)C(=O)C2CCCCC2)OCCCC[C@H](C)O3)cc1 | 1 | 39* | x | 1 | -4 | x
O=S(=O)(c1cccs1)N1CCCCN2[C@H](CO)[C@H](c3ccc(C4=CCCC4)cc3)[C@@H]2C1 | 0 | 46* | x | 2 | 12 | x
C[C@@H]1CN([C@@H](C)CO)C(=O)c2cc(NC(=O)CCC(F)(F)F)ccc2O[C@H]1CN(C)S(=O)(=O)c1cn(C)cn1 | -4 | 3 | x | 7 | -3 | x
CC(C)Nc1cc(C(C)(C)C)nc2c(-c3ccccc3)cnn12 | x | 46* | 133* | -8 | -2 | -1
